Results taken from ChEMBL document CHEMBL1148234, “Tricyclic pyridones as functionally selective human GABAA alpha 2/3 receptor-ion channel ligands” (Bioorg Med Chem Lett, 2004).

Columns and labels:
[1] = biological target: T1, GABA-A receptor; alpha-1/beta-3/gamma-2 (Homo sapiens, UniProt P14867+P18507+P28472); experiment: Binding affinity at human recombinant gamma-aminobutyric-acid A receptor alpha-1-beta-3-gamma-2 expressed in L(tk) cells by [3H]Ro-151788 displacement.; assay type: cell-based
T1 sequence (P14867 whole entry): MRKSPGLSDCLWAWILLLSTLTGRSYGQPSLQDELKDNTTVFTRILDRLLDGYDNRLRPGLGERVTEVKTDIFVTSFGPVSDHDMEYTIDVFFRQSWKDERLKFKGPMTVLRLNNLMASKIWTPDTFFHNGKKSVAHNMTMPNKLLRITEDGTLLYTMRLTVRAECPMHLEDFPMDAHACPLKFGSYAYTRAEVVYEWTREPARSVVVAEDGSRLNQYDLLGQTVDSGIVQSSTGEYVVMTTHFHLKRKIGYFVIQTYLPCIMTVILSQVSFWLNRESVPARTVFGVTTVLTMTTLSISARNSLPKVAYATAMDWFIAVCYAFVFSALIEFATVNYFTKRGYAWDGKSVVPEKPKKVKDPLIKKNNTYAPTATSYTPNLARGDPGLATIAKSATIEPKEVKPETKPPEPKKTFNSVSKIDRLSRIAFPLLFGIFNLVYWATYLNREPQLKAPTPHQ
T1 sequence (P18507 whole entry): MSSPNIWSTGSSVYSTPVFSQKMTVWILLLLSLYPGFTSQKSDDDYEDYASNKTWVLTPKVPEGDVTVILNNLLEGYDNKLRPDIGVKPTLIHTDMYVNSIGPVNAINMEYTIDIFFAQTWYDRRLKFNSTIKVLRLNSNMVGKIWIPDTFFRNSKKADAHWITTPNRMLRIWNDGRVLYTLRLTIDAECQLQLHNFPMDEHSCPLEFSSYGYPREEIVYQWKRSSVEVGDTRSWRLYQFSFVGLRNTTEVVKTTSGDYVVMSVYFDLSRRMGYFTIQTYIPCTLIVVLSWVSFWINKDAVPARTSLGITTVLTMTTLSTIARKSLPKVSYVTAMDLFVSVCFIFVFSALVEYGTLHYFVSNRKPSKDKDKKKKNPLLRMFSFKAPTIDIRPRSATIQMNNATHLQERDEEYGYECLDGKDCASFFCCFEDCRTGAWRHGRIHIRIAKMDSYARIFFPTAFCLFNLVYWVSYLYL
T1 sequence (P28472 whole entry): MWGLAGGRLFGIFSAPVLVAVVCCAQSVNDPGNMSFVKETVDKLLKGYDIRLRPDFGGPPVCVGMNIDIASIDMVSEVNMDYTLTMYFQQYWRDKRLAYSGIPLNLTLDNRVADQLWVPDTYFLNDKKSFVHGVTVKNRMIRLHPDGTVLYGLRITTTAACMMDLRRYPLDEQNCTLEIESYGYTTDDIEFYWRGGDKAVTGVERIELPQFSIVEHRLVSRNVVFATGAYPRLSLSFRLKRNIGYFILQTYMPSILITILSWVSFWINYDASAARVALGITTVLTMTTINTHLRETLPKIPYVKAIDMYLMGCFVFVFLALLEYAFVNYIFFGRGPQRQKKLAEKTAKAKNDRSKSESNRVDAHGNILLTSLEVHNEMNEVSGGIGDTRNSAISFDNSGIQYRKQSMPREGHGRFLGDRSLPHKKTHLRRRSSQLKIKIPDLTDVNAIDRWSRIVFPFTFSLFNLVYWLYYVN
Method in brief: (§1)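 Human recombinant GABAA receptors (α1 or α3 with β3γ2) stably expressed in L(tk⁻) cells; affinity measured as displacement of [³H]Ro15-1788. Values are mean±SD of 2–10 separate determinations.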

[2] = biological target: T2, GABA-A receptor; alpha-3/beta-3/gamma-2 (Homo sapiens, UniProt P18507+P28472+P34903); experiment: Binding affinity at human recombinant gamma-aminobutyric-acid A receptor alpha-3-beta-3-gamma-2 expressed in L(tk) cells by [3H]Ro-151788 displacement.; assay type: cell-based; method in brief: as §1
T2 sequence (P18507 whole entry): T1 sequence (P18507 whole entry)
T2 sequence (P28472 whole entry): T1 sequence (P28472 whole entry)
T2 sequence (P34903 whole entry): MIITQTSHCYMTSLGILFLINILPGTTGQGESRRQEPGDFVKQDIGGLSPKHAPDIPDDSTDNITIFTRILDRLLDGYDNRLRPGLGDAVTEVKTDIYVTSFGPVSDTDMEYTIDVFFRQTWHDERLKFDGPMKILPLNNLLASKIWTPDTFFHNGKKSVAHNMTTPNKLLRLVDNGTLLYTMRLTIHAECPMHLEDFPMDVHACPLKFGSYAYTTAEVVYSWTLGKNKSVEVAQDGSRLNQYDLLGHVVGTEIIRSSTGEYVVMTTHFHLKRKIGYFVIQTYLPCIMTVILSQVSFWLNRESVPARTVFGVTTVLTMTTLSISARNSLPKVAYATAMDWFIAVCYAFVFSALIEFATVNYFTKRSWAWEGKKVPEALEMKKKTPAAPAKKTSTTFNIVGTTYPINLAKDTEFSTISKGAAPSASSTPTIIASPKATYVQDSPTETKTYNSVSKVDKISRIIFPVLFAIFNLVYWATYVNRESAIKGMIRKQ

[3] = biological target: T3, Gamma-aminobutyric acid receptor subunit alpha-3 (Homo sapiens) (UniProt P34903); experiment: Efficacy at Gamma-aminobutyric acid A receptor, alpha 3-ion channel relative to chlorodiazepoxide.
T3 sequence (whole entry): T2 sequence (P34903 whole entry)
Method in brief: (§2)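 Human recombinant GABAA receptors, α1 or α3 with β3γ2, stably expressed in L(tk⁻) cells. Chloride ion flux modulated by test compound at approximately 1000×Ki, in the presence of GABA at an EC20-equivalent concentration. Efficacy expressed relative to full agonist chlordiazepoxide (=1.0), from at least seven independent experiments; some compounds measured instead by whole-cell patch-clamp current at GABA EC20.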

[4] = biological target: T4, Gamma-aminobutyric acid receptor subunit alpha-1 (Homo sapiens) (UniProt P14867); experiment: Efficacy at gamma-aminobutyric acid A receptor, alpha 1-ion channel relative to chlorodiazepoxide.; method in brief: as §2
T4 sequence (whole entry): T1 sequence (P14867 whole entry)

[5] = biological target: T1, GABA-A receptor; alpha-1/beta-3/gamma-2; experiment: Displacement of [3H]Ro-151788 from human GABA-A receptor alpha-1-beta-3-gamma-2 subunits expressed in L(tk) cells; assay type: cell-based; method in brief: as §1
[6] = biological target: Gamma-aminobutyric acid receptor subunit alpha-6 (Homo sapiens, UniProt Q16445); experiment: Displacement of [3H]Ro-151788 from human GABA-A receptor alpha6 subunit expressed in L(tk) cells; assay type: cell-based
Gamma-aminobutyric acid receptor subunit alpha-6, sequence (Q16445 whole entry): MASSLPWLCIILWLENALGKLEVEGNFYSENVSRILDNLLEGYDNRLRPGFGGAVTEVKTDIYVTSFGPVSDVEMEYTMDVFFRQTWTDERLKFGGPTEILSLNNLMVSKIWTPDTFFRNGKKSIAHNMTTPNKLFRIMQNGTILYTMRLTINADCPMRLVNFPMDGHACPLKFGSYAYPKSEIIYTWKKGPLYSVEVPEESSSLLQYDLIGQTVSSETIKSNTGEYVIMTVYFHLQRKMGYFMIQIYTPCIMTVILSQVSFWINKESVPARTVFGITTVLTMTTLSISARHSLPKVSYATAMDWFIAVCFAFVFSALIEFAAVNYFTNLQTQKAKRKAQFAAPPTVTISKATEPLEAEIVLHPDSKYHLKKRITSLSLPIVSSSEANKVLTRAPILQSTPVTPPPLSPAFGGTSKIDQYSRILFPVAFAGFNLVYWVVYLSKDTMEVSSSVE

[7] = Oral bioavailability in dog; assay type: ADME, organism-based, Canis lupus familiaris; conditions: in vivo
[8] = biological target: Gamma-aminobutyric acid receptor subunit alpha-4 (Homo sapiens, UniProt P48169); experiment: Displacement of [3H]Ro-151788 from human GABA-A receptor alpha4 subunit expressed in L(tk) cells; assay type: cell-based
Gamma-aminobutyric acid receptor subunit alpha-4, sequence (P48169 whole entry): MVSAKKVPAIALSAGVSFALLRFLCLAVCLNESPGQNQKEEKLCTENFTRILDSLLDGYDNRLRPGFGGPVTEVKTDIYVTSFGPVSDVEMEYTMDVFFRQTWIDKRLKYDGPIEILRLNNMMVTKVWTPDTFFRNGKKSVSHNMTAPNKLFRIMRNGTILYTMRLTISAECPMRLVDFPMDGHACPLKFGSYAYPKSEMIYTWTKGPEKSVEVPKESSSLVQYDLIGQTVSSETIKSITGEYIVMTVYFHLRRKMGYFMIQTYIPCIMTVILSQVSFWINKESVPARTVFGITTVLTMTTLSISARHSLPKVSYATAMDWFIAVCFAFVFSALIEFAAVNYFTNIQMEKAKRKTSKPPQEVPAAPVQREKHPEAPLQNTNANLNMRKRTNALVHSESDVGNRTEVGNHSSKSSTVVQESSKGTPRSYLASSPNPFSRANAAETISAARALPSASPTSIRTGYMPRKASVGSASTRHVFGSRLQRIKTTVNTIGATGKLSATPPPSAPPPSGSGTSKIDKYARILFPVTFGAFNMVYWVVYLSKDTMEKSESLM

[9] = Oral bioavailability in rat; assay type: ADME, organism-based; conditions: in vivo
[10] = biological target: T5, Gamma-aminobutyric acid receptor subunit alpha-5 (Homo sapiens, UniProt P31644); experiment: Displacement of [3H]-Ro-15-1788 from human GABA-A receptor alpha5 subunit expressed in L(tk) cells; assay type: cell-based
T5 sequence (P31644 whole entry): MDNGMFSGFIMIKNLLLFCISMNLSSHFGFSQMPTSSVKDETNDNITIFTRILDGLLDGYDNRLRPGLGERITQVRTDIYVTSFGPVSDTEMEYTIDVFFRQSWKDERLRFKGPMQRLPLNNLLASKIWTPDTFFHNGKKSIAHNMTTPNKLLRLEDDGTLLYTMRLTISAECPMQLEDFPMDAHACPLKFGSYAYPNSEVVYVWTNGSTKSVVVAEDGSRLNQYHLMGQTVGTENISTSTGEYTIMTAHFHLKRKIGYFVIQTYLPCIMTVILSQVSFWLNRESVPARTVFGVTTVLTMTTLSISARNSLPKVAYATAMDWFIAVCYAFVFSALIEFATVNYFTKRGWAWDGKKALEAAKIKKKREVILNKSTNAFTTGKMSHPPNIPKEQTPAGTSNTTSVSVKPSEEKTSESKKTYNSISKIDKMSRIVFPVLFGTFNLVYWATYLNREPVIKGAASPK

[11] = biological target: T6, Gamma-aminobutyric acid receptor subunit alpha-2 (Homo sapiens, UniProt P47869); experiment: Displacement of [3H]Ro-151788 from human GABA-A receptor alpha2 subunit expressed in L(tk) cells; assay type: cell-based
T6 sequence (P47869 whole entry): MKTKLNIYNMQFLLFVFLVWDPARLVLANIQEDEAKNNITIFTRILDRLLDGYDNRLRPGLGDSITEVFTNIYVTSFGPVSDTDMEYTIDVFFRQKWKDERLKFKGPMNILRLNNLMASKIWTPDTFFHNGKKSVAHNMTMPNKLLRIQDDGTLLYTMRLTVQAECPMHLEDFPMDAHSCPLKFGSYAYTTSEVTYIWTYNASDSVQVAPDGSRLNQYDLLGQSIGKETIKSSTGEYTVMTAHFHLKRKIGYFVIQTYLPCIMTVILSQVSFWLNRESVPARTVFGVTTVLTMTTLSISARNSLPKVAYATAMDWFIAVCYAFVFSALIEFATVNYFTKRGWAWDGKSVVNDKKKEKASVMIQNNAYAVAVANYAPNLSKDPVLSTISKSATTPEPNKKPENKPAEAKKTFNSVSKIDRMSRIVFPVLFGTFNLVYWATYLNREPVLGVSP

Cc1csc(-c2cc(-c3ccc4ccccc4c3)c3n(c2=O)CCCc2ccncc2-3)n1
Ki [1]: > 33 nM
Ki [2]: > 33 nM

Cc1csc(-c2cc(-c3ccnnc3)c3n(c2=O)CCCc2ccncc2-3)n1
Efficacy [3]: 0.2
Ki [1]: 8.3 nM
Ki [2]: 5 nM
Efficacy [4]: -0.41

Cc1csc(-c2cc(-c3ccncn3)c3n(c2=O)CCCc2ccncc2-3)n1
Efficacy [3]: 0.32
Ki [1]: 12.2 nM
Ki [2]: 8.5 nM
Efficacy [4]: 0.03

Cc1csc(-c2cc(-c3ccc(C#N)cc3)c3n(c2=O)CCCc2ccncc2-3)n1
Efficacy [3]: 0.39
Ki [1]: 5.4 nM
Ki [2]: 3.1 nM
Efficacy [4]: -0.04

Cc1csc(-c2cc(-c3cccn3C)c3n(c2=O)CCCc2ccncc2-3)n1
Efficacy [3]: 0.46
Ki [1]: 4 nM
Ki [2]: 3 nM
Efficacy [4]: 0

Cc1csc(-c2cc(-c3ccc(Cl)cc3)c3n(c2=O)CCCc2ccncc2-3)n1
Efficacy [3]: 0.26
Ki [5]: 0.2 nM
Ki [2]: 0.4 nM
Efficacy [4]: 0.17

Cc1csc(-c2cc(-c3c(C)noc3C)c3n(c2=O)CCCc2ccncc2-3)n1
Efficacy [3]: 0.41
Ki [1]: 4.6 nM
Ki [2]: 3.1 nM
Efficacy [4]: -0.11

Cc1csc(-c2cc(-c3ccncc3)c3n(c2=O)CCCc2ccncc2-3)n1
Ki [6]: 65.9 nM
Efficacy [3]: 0.45
Ki [1]: 1.3 nM
Ki [2]: 0.5 nM
bioavailability [7]: 20%
Ki [8]: 27.9 nM
Efficacy [4]: 0
bioavailability [9]: 28%
Ki [10]: > 33.3 nM

Cc1csc(-c2cc(-c3ccc(C(C)(C)C)cc3)c3n(c2=O)CCCc2ccncc2-3)n1
Ki [1]: > 33 nM
Ki [2]: > 33 nM

Cc1csc(-c2cc(-c3ccccc3F)c3n(c2=O)CCCc2ccncc2-3)n1
Efficacy [3]: 0.48
Ki [1]: 5 nM
Ki [2]: 3 nM
Efficacy [4]: 0.56

Cc1csc(-c2cc(-c3nccn3C)c3n(c2=O)CCCc2ccncc2-3)n1
Efficacy [3]: -0.01
Ki [5]: 14.3 nM
Ki [2]: 16.8 nM
Efficacy [4]: -0.33

Cc1csc(-c2cc(-c3cccnc3)c3n(c2=O)CCCc2ccncc2-3)n1
Efficacy [3]: -0.02
Ki [1]: 5.3 nM
Ki [2]: 2.4 nM
Efficacy [4]: -0.16

Cc1csc(-c2cc(-c3ccoc3)c3n(c2=O)CCCc2ccncc2-3)n1
Efficacy [3]: 0.05
Ki [1]: 3.9 nM
Ki [2]: 4.4 nM
Efficacy [4]: 0.04

Cc1csc(-c2cc(-c3ccccc3C)c3n(c2=O)CCCc2ccncc2-3)n1
Efficacy [3]: 0.36
Ki [1]: 1.5 nM
Ki [2]: 1.2 nM
Efficacy [4]: 0.08

Cc1csc(-c2cc(-c3ccccc3)c3n(c2=O)CCCc2ccncc2-3)n1
Efficacy [3]: 0.32
Ki [1]: 0.7 nM
Ki [2]: 0.4 nM
Ki [11]: 0.3 nM
Efficacy [4]: 0.1

Cc1csc(-c2cc(-c3cccnn3)c3n(c2=O)CCCc2ccncc2-3)n1
Efficacy [3]: -0.44
Ki [1]: 26.1 nM
Ki [2]: 17.3 nM
Efficacy [4]: -0.33

Cc1csc(-c2cc(-c3ccc[nH]3)c3n(c2=O)CCCc2ccncc2-3)n1
Efficacy [3]: 0.41
Ki [1]: 7.8 nM
Ki [2]: 4.2 nM
Efficacy [4]: -0.21

Cc1csc(-c2cc(-c3ccn(C)n3)c3n(c2=O)CCCc2ccncc2-3)n1
Efficacy [3]: 0.47
Ki [1]: 10 nM
Ki [2]: 20 nM
Efficacy [4]: 0.29

Cc1csc(-c2cc(-c3cncnc3)c3n(c2=O)CCCc2ccncc2-3)n1
Efficacy [3]: 0.16
Ki [1]: 21.1 nM
Ki [2]: 9 nM
Efficacy [4]: -0.03
